Assays:
A549 = assay: Antiproliferative activity against human A549 cells after 2 days by spectrophotometric analysis; type: functional; conditions: A549, 48 h
HeLa = assay: Antiproliferative activity against human HeLa cells after 2 days by spectrophotometric analysis; type: functional; conditions: 48 h
Method in brief: (§1)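 Cells from ATCC were kept in RPMI 1640 with 5% FBS. They were exposed to graded concentrations in DMSO/RPMI for 48 h at 37 C under 5% CO2, then fixed with 50% trichloroacetic acid. Cellular protein was read at 540 nm at time zero and at 48 h, with and without compound. TGI (100% growth inhibition) was taken from the concentration-response curve.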

OVCAR-3 = assay: Antiproliferative activity against human OVCAR3 cells after 2 days by spectrophotometric analysis; type: functional; conditions: OVCAR-3, 48 h; method in brief: as §1
HepG2 = assay: Antiproliferative activity against human HepG2 cells after 2 days by spectrophotometric analysis; type: functional; conditions: HepG2, 48 h
[1] = target: Tyrosine-protein kinase ABL1 (Homo sapiens) (UniProt P00519); assay: Inhibition of human ABL1 at 10 uM using EAIYAAPFAKKK as substrate by [gamma-33P]-ATP assay relative to control
Method in brief: (§2)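 Commercial kinase panel screen at a single concentration of 10 μM. % inhibition was calculated as 100 minus % activity.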

[2] = target: RAC-alpha serine/threonine-protein kinase (Homo sapiens) (UniProt P31749); assay: Inhibition of human AKT1 at 10 uM using KGSGSGRPRTSSFAEG as substrate by [gamma-33P]-ATP assay relative to control; method in brief: as §2
[3] = target: Aurora kinase A (Homo sapiens) (UniProt O14965); assay: Inhibition of human AuroraA at 10 uM using [H-LRRASLG] as substrate by [gamma-33P]-ATP assay relative to control; method in brief: as §2
[4] = target: Serine/threonine-protein kinase B-raf (Homo sapiens) (UniProt P15056); assay: Inhibition of human BRAF at 10 uM using MEK1 (K97R) as substrate by [gamma-33P]-ATP assay relative to control; method in brief: as §2
[5] = target: Proto-oncogene tyrosine-protein kinase Src (Homo sapiens) (UniProt P12931); assay: Inhibition of human c-SRC at 10 uM using poly[Glu:Tyr] (4:1) as substrate by [gamma-33P]-ATP assay relative to control
Method in brief: (§3)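 Kinase-panel profiling (50 oncogenic kinases) run by an outside contract service. The test compound was tested at a single concentration of 10 μM. Percent inhibition was calculated as 100 minus % remaining activity.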

[6] = target: Cyclin-dependent kinase 1/cyclin B1 (Homo sapiens) (UniProt P06493+P14635); assay: Inhibition of human CDK1/cyclinB at 10 uM using Histone H1 as substrate by [gamma-33P]-ATP assay relative to control; type: protein-complex assay; method in brief: as §2
[7] = target: Serine/threonine-protein kinase Chk1 (Homo sapiens) (UniProt O14757); assay: Inhibition of human CHK1 at 10 uM using KKKVSRSGLYRSPSMPENLNRPR as substrate by [gamma-33P]-ATP assay relative to control; method in brief: as §2
[8] = target: Tyrosine-protein kinase Lck (Homo sapiens) (UniProt P06239); assay: Inhibition of human LCK at 10 uM using poly[Glu:Tyr] (4:1) as substrate by [gamma-33P]-ATP assay relative to control; method in brief: as §2
[9] = target: Ribosomal protein S6 kinase beta-1 (Homo sapiens) (UniProt P23443); assay: Inhibition of human RPS6KB1 at 10 uM using KKRNRTLTK as substrate by [gamma-33P]-ATP assay relative to control; method in brief: as §3
[10] = target: Death-associated protein kinase 1 (Homo sapiens) (UniProt P53355); assay: Inhibition of human DAPK1 at 10 uM using KKLNRTLSFAEPG as substrate by [gamma-33P]-ATP assay relative to control; method in brief: as §2
[11] = target: DNA-dependent protein kinase catalytic subunit (Homo sapiens) (UniProt P78527); assay: Inhibition of human DNA-PK at 10 uM using EPPLSQEAFADLWKK as substrate by [gamma-33P]-ATP assay relative to control; method in brief: as §2
DNA-dependent protein kinase catalytic subunit (Homo sapiens), sequence (P78527 whole entry): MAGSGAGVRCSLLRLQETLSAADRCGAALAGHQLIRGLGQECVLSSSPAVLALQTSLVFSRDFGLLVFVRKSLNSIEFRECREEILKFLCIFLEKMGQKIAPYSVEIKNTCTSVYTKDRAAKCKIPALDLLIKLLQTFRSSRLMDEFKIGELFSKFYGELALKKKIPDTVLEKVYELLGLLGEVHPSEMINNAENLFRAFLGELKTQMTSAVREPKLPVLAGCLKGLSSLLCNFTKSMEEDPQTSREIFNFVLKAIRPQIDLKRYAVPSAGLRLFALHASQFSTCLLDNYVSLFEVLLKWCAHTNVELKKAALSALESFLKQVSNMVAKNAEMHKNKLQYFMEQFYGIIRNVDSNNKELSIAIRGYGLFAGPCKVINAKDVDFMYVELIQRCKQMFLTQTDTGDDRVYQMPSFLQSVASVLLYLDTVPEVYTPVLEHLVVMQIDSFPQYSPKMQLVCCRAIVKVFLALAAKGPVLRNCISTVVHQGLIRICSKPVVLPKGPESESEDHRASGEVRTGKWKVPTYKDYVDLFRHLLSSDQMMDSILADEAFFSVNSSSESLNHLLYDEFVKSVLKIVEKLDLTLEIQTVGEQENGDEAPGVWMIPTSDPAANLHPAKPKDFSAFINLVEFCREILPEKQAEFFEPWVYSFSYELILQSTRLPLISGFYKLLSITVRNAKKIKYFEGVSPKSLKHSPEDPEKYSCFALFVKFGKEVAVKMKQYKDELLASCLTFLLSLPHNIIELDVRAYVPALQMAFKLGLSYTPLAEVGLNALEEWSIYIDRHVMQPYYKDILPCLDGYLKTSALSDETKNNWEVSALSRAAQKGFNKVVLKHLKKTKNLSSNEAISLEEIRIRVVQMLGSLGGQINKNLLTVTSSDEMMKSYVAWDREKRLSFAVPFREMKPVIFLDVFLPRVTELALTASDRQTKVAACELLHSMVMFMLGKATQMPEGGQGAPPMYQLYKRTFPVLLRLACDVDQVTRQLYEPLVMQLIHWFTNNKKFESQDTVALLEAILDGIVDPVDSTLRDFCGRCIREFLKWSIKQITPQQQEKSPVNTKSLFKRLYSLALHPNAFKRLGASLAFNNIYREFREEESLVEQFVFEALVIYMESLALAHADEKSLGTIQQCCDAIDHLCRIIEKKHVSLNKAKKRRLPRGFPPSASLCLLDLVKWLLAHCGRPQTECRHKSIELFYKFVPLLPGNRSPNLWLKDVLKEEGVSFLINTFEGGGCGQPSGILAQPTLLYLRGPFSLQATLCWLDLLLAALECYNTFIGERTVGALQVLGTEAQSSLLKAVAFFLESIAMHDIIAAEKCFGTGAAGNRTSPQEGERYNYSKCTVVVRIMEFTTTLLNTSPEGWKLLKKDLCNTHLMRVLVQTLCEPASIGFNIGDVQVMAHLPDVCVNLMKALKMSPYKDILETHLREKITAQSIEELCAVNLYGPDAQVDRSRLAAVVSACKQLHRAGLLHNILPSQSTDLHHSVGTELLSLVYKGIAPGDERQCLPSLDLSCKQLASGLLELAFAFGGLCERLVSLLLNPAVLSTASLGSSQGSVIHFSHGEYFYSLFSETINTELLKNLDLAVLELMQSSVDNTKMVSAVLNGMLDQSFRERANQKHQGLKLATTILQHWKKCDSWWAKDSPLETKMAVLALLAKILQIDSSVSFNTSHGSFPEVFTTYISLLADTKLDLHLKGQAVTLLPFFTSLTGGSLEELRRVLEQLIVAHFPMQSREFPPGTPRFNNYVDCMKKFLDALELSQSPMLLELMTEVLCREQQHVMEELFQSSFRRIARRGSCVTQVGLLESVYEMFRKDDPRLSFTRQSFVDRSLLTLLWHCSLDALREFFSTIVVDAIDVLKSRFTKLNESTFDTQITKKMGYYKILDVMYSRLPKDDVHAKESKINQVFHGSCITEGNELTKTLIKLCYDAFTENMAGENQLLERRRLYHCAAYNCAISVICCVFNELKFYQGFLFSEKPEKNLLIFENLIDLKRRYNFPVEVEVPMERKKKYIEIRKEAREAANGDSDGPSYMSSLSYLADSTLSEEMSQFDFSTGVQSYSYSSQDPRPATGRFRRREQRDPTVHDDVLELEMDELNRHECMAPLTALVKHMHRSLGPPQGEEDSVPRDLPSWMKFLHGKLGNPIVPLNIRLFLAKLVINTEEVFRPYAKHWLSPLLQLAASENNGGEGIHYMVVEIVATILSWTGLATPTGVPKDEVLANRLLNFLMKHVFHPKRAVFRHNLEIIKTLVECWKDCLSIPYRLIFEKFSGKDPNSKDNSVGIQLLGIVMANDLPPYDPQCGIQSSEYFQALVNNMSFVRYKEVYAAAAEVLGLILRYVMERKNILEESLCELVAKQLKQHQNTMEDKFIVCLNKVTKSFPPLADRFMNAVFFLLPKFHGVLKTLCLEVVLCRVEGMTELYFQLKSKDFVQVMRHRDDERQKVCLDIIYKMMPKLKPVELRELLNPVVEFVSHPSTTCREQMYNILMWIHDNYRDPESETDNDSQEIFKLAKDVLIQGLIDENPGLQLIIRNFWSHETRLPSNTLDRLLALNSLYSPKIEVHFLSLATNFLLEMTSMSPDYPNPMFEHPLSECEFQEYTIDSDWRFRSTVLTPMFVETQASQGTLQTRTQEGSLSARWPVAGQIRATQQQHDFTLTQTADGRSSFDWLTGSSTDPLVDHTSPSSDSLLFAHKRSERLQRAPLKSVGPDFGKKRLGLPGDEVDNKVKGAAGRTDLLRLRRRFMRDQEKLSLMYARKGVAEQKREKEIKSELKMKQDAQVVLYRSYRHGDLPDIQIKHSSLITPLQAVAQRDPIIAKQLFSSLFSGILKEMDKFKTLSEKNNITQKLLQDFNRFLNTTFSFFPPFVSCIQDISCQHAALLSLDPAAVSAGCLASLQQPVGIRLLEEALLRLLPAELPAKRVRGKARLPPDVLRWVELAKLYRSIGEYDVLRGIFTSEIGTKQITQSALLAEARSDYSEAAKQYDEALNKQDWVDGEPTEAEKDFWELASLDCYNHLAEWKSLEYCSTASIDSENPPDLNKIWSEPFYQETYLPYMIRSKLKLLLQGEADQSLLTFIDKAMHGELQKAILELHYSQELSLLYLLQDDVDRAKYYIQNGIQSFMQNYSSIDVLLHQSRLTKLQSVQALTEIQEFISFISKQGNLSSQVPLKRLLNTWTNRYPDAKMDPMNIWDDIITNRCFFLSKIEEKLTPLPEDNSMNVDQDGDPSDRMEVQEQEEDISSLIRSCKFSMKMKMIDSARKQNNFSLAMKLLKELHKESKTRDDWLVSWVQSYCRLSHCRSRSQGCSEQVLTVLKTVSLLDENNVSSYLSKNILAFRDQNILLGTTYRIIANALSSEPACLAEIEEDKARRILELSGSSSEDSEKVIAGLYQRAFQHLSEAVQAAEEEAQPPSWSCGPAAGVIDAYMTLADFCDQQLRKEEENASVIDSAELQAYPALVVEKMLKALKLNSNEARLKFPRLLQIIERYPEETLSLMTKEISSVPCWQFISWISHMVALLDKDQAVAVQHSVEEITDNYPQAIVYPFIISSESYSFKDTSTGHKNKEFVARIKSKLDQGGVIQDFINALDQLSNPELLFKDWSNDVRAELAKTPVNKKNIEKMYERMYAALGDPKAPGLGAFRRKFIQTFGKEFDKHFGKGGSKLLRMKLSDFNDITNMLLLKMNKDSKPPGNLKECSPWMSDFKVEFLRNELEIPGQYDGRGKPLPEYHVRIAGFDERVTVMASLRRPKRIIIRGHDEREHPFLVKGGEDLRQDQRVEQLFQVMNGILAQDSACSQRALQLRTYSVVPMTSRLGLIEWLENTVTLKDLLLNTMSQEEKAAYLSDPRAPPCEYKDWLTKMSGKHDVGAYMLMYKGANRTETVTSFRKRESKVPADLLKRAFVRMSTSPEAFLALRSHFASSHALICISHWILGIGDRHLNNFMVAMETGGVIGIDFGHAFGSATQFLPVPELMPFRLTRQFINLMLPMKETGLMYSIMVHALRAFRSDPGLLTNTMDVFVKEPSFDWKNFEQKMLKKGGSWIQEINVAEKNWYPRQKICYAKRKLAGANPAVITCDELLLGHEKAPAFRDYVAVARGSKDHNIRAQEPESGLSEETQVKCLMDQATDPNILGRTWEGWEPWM

[12] = target: Epidermal growth factor receptor (Homo sapiens) (UniProt P00533); assay: Inhibition of human EGFR at 10 uM using poly[Glu:Tyr] (4:1) as substrate by [gamma-33P]-ATP assay relative to control; method in brief: as §2
[13] = target: Tyrosine-protein kinase Fyn (Homo sapiens) (UniProt P06241); assay: Inhibition of human FYN at 10 uM using poly[Glu:Tyr] (4:1) as substrate by [gamma-33P]-ATP assay relative to control; method in brief: as §2
[14] = target: Homeodomain-interacting protein kinase 1 (Homo sapiens) (UniProt Q86Z02); assay: Inhibition of human HIPK1 at 10 uM using MBP as substrate by [gamma-33P]-ATP assay relative to control; method in brief: as §2
[15] = target: Inhibitor of nuclear factor kappa-B kinase subunit alpha (Homo sapiens) (UniProt O15111); assay: Inhibition of human IKKalpha at 10 uM using KKKKERLLDDRHDSGLDSMKDEE as substrate by [gamma-33P]-ATP assay relative to control; method in brief: as §2
[16] = target: Proto-oncogene tyrosine-protein kinase ROS (Homo sapiens) (UniProt P08922); assay: Inhibition of human ROS at 10 uM using KKKSPGEYVNIEFG as substrate by [gamma-33P]-ATP assay relative to control; method in brief: as §3
[17] = target: Tyrosine-protein kinase receptor TYRO3 (Homo sapiens) (UniProt Q06418); assay: Inhibition of human TYRO3 at 10 uM using poly[Glu:Tyr] (4:1) as substrate by [gamma-33P]-ATP assay relative to control; method in brief: as §3
Tyrosine-protein kinase receptor TYRO3 (Homo sapiens), sequence (Q06418 whole entry): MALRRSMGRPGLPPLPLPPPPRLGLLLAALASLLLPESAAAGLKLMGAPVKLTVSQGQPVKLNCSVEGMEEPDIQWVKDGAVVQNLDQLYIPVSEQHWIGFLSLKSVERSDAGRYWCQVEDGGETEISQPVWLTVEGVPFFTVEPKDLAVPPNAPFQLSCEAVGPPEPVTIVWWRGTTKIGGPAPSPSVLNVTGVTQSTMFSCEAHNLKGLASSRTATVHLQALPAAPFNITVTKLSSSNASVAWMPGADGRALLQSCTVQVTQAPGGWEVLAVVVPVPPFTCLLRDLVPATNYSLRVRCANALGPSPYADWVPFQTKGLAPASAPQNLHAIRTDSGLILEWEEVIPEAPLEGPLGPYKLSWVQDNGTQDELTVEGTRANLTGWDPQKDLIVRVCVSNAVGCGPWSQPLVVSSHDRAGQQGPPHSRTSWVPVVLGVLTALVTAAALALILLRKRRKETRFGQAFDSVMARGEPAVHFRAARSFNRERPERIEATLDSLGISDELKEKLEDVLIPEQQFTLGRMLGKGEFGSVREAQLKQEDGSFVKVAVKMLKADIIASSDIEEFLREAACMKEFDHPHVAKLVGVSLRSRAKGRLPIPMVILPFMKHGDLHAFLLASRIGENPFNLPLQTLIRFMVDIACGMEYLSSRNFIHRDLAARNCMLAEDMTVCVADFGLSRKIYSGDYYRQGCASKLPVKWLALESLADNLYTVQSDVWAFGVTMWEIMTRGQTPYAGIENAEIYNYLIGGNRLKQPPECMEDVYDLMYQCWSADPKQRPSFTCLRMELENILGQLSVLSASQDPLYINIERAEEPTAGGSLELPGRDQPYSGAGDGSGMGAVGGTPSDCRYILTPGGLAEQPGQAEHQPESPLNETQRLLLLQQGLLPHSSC

[18] = target: Tyrosine-protein kinase Yes (Homo sapiens) (UniProt P07947); assay: Inhibition of human YES at 10 uM using poly[Glu:Tyr] (4:1) as substrate by [gamma-33P]-ATP assay relative to control; method in brief: as §3
Aurora kinase A = Aurora kinase A (Homo sapiens, UniProt O14965); assay: Inhibition of human AuroraA using [H-LRRASLG] as substrate by [gamma-33P]-ATP assay
Focal adhesion kinase 1 = Focal adhesion kinase 1 (Homo sapiens, UniProt Q05397); assay: Inhibition of human FAK using poly[Glu:Tyr] (4:1) as substrate by [gamma-33P]-ATP assay
[19] = target: Receptor-type tyrosine-protein kinase FLT3 (Homo sapiens, UniProt P36888); assay: Inhibition of human FLT3 using EAIYAAPFAKKK as substrate by [gamma-33P]-ATP assay
[20] = target: Tyrosine-protein kinase SYK (Homo sapiens, UniProt P43405); assay: Inhibition of human SYK using poly[Glu:Tyr] (4:1) as substrate by [gamma-33P]-ATP assay
[21] = target: Tyrosine-protein kinase receptor TYRO3 (Homo sapiens, UniProt Q06418); assay: Inhibition of human TYRO3 using poly[Glu:Tyr] (4:1) as substrate by [gamma-33P]-ATP assay
Tyrosine-protein kinase receptor TYRO3, sequence (Q06418 whole entry): as above

IMR-32 = assay: Antiproliferative activity against human IMR32 cells after 2 days by spectrophotometric analysis; type: functional; conditions: IMR-32, 48 h
HCT-116 = assay: Antiproliferative activity against human HCT116 cells after 2 days by spectrophotometric analysis; type: functional; conditions: HCT-116, 48 h

## CC(=O)N1CCN(c2ccc(Nc3ncc(C(F)(F)F)c(N4Cc5cccc(N(C)S(C)(=O)=O)c5C4)n3)cc2)CC1
A549
  GI50: 1300 nM
HeLa
  GI50: 730 nM
OVCAR-3
  GI50: 970 nM
HepG2
  GI50: 1400 nM
[1]
  inhibition: 63.1%
[2]
  inhibition: -3.6%
[3]
  inhibition: 95.3%
[4]
  inhibition: 6.7%
[5]
  inhibition: 88.2%
[6]
  inhibition: 20.5%
[7]
  inhibition: 37.2%
[8]
  inhibition: 84.1%
[9]
  inhibition: 65.5%
[10]
  inhibition: 42.2%
[11]
  inhibition: -4%
[12]
  inhibition: 2%
[13]
  inhibition: 62.2%
[14]
  inhibition: 83.8%
[15]
  inhibition: 14.1%
[16]
  inhibition: 92.2%
[17]
  inhibition: 87.7%
[18]
  inhibition: 90.5%
Aurora kinase A
  IC50: 3 nM
Focal adhesion kinase 1
  IC50: 11 nM
[19]
  IC50: 4.6 nM
[20]
  IC50: 5.1 nM
[21]
  IC50: 50 nM
IMR-32
  GI50: 260 nM
HCT-116
  GI50: 420 nM

Reference: ChEMBL document CHEMBL4325842, “Design, synthesis, and biological evaluation of novel aminopyrimidinylisoindolines as AXL kinase inhibitors” (Bioorg Med Chem Lett, 2018)
